Residues, ends and D or L forms follow the SMILES beside them. *: point of attachment. Cbz = O=C(OCc1ccccc1)*
How the values were obtained:
MCF7 = test: Cytotoxicity against human MCF7 cells assessed as inhibition of cell viability after 48 hrs by MTT assay; format: functional, cell-based; conditions: MCF7, 48 h
How it was run: (§1)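 Cells grown in RPMI-1640 or DMEM with 10% FBS, 37 °C, 5% CO2. Adherent lines seeded at 1 × 10^5 cells/mL and allowed 12 h to attach; suspension cells seeded just before dosing. Compounds tested at various concentrations in triplicate for 48 h; cisplatin and paclitaxel as positive controls. MTT added for 4 h at 37 °C, then lysis in 20% SDS−50% DMF and OD read at 595 nm. IC50 by Reed and Muench method.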

RAW264.7 [1] = test: Cytotoxicity against mouse RAW264.7 cells assessed as inhibition of cell viability after 18 hrs by MTS assay; format: cell-based; conditions: raw264.7, 18 h
How it was run: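 RAW264.7 cells seeded at 2 × 10^5 cells/well and preincubated 24 h, then exposed to compounds (DMSO solutions) at given concentrations for 18 h. MTS added for 4 h and absorbance read at 490 nm. Viability expressed relative to untreated cells as 100%.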

A549 = test: Cytotoxicity against human A549 cells assessed as inhibition of cell viability after 48 hrs by MTT assay; format: functional, cell-based; conditions: A549, 48 h; how it was run: as §1
HL-60 = test: Cytotoxicity against human HL60 cells assessed as inhibition of cell viability after 48 hrs by MTT assay; format: functional, cell-based; conditions: HL-60, 48 h; how it was run: as §1
SW480 = test: Cytotoxicity against human SW480 cells assessed as inhibition of cell viability after 48 hrs by MTT assay; format: functional, cell-based; conditions: SW480, 48 h; how it was run: as §1
SMMC-7721 = test: Cytotoxicity against human SMMC7721 cells assessed as inhibition of cell viability after 48 hrs by MTT assay; format: functional, cell-based; conditions: SMMC-7721, 48 h; how it was run: as §1
RAW264.7 [2] = test: Inhibition of nitric oxide production in LPS-stimulated mouse RAW264.7 cells measured after 18 hrs by Griess reagent based multilabel plate reader analysis; format: functional, cell-based; conditions: RAW264.7, 18 h
How it was run: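 RAW264.7 macrophages in RPMI 1640 with 10% FBS at 2 × 10^5 cells/well, preincubated 24 h at 37 °C, 5% CO2. Then 18 h with 1 μg/mL LPS plus serial dilutions of compound (DMSO stock diluted in medium; top concentration 25 μM). Supernatant mixed 1:1 with Griess reagent, 5 min, absorbance at 570 nm, in triplicate. MG-132 as positive control.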

Structure (SMILES)	IC50 (MCF7) [µM]	Activity (RAW264.7 [1])	IC50 (A549) [µM]	IC50 (HL-60) [µM]	IC50 (SW480) [µM]	IC50 (SMMC-7721) [µM]	IC50 (RAW264.7 [2]) [µM]
COC[C@@H]1C(=O)[C@]23C[C@H]1C[C@H](OC(C)=O)[C@H]2[C@@]1(C)[C@H](C(=O)[C@@H]3O)C(C)(C)[C@@H](O)C[C@@H]1O [TENUIFOLIN L]	> 10	Non-toxic	> 10	> 10	> 10	> 10	> 25
C=C1[C@@H]2C[C@H](O)[C@@H]3[C@@](CC(=O)[C@@H]4C(C)(C)[C@@H](O)C[C@H](OC(C)=O)[C@]43C)(C2)[C@@H]1O [TENUIFOLIN F]	> 10	Non-toxic	> 10	> 10	> 10	> 10	> 25
C=C1[C@@H]2C[C@H](OC(C)=O)[C@@H]3[C@](C2)(C(=O)C[C@@H]2C(C)(C)[C@@H](O)C[C@H](OC(C)=O)[C@]23C)[C@@H]1OC(C)=O [TENUIFOLIN C]	> 10	Non-toxic	> 10	> 10	> 10	> 10	> 25
C=C1[C@@H]2C[C@H](OC(C)=O)[C@@H]3[C@@](CC(=O)[C@@H]4C(C)(C)[C@@H](O)C[C@H](O)[C@]43C)(C2)[C@@H]1O [TENUIFOLIN G]	> 10	Non-toxic	> 10	> 10	> 10	> 10	> 25
CC(C)C[C@@H](C=O)NC(=O)[C@H](CC(C)C)NC(=O)[C@H](CC(C)C)NC(=O)OCc1ccccc1 [MG-132] (Cbz-Leu-Leu-Leu-aldehyde)							0.15
C=C1C(=O)[C@]23C[C@H]1C[C@H](OC(C)=O)[C@H]2[C@]1(C)[C@@H](OC(C)=O)C[C@H](O)C(C)(C)[C@H]1C[C@@H]3OC(C)=O [ADENANTHIN C]	4.8	Non-toxic	> 10	1.8	5.1	3.2	3.8
C=C1C(=O)[C@@]23CC(=O)[C@@H]4C(C)(C)[C@@H](OC(C)=O)C[C@H](O)[C@@]4(C)[C@@H]2[C@@H](O)C[C@@H]1C3 [INFLEXARABDONIN E]	4.8	Non-toxic	6.8	1.7	4.6	2.2	5.7
C=C1[C@@H]2CC(=O)[C@@H]3[C@@](CC(=O)[C@@H]4C(C)(C)[C@@H](O)C[C@H](OC(C)=O)[C@]43C)(C2)[C@@H]1O [TENUIFOLIN H]	> 10	Non-toxic	> 10	> 10	> 10	> 10	> 25
C=C(C=O)[C@H]1C[C@@H](OC(C)=O)[C@H]2[C@@](O)(C1)[C@H](OC(C)=O)C(=O)[C@H]1C(C)(C)[C@H](O)C[C@@H](OC(C)=O)[C@@]12C [ISOABIETENIN C]	> 10	Non-toxic	> 10	4.7	> 10	> 10	10.8
C=C1[C@@H]2C[C@H](OC(C)=O)[C@H]3[C@]4(C)[C@@H](OC(C)=O)C[C@H](O)C(C)(C)[C@H]4C(=O)[C@H](OC(C)=O)[C@]3(C2)[C@@H]1O [ADENANTHIN J]	> 10	Non-toxic	> 10	> 10	> 10	> 10	> 25
CC(C)[C@@]1(O)CC(=O)C2=C(C1)[C@H](O)C[C@H]1[C@](C)(CO)CCC[C@]21C [ISOABIETENIN B]	> 10	Non-toxic	> 10	> 10	> 10	> 10	> 25

Reference: ChEMBL document CHEMBL2331327, “Bioactive abietane and ent-kaurane diterpenoids from Isodon tenuifolius” (J Nat Prod, 2013)
